# ChEMBL document CHEMBL1157960, “10-Phenyl-[12]-cytochalasins Z7, Z8, and Z9 from the marine-derived fungus Spicaria elegans” (J Nat Prod, 2006)
# Key:
# [1] = test system: P388; experiment: Cytotoxicity against mouse P388 cells after 72 hrs by MTT method; type: functional, cell-based; conditions: P388, 72 h
# Method in brief: (§1)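 Cells kept in RPMI-1640 with 10% FBS at 37 °C under 5% CO2/95% air. Seeded at 5 × 10^4 cells/mL and held 24 h before compound was added in DMSO at various concentrations. Incubation then ran 72 h. MTT (5 mg/mL stock) was added for 4 h, formazan was dissolved in DMSO, and absorbance was read at 540 nm. Result reported as IC50.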
# [2] = test system: A549; experiment: Cytotoxicity against human A549 cells after 72 hrs by MTT method; type: functional, cell-based; conditions: A549, 72 h; method in brief: as §1
SMILES,IC50 [1],IC50 [2]
CC1=C(C)[C@H]2[C@H](Cc3ccccc3)NC(=O)[C@]23OC(=O)O/C=C/[C@@](C)(O)C(=O)[C@@H](C)C/C=C/[C@H]3[C@@H]1O [CYTOCHALASIN K],89 µM,8.4 µM
C=C1[C@@H](C)[C@H]2[C@H](Cc3ccccc3)NC(=O)[C@]23OC(=O)/C=C/[C@H](C)[C@H](O)[C@@H](C)C/C=C/[C@H]3[C@@H]1O,75 µM,8.8 µM
CC1=C(C)[C@H]2[C@H](Cc3ccccc3)NC(=O)[C@]23OC(=O)/C=C/[C@@](C)(O)C[C@@H](C)C/C=C/[C@H]3[C@@H]1O [CYTOCHALASIN Z9],99 µM,8.7 µM
C[C@H]1C/C=C/[C@H]2[C@@H]3O[C@]3(C)[C@@H](C)[C@H]3[C@H](Cc4ccccc4)NC(=O)[C@]32OC(=O)O/C=C/[C@@](C)(O)C1=O [CYTOCHALASIN E],0.093 µM,0.0062 µM
CC1=C(C)[C@H]2[C@H](Cc3ccccc3)NC(=O)[C@]23OC(=O)/C=C/[C@H](C)[C@H](O)[C@@H](C)C/C=C/[C@H]3[C@@H]1O,56 µM,21 µM
